p97 ATPase inh – human p97 ATPase inhibition; P55072; recombinant p97 ATPase, Kinase-Glo ATP luminescence, 3 h; inhibition, % at 8 µM; 220,000 tested, 0.42% active; AID 1481; in the data active = inhibition above about 15%
Hck Nef HTS – human Hck-Nef kinase inhibition; Recombinant Hck-YEEI plus Nef, Z-Lyte FRET kinase assay; P08631; inhibition, % at 20 µM; 220,000 tested, 0.68% active;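 active = Hck-Nef kinase inhibition above about 50%, limit read from the data; inactive = inhibition below that limit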
Runt-CBFb FRET – Runt domain-CBFb interaction inhibition; Q01196+Q13951; Cerulean-Runt/Venus-CBFb FRET ratio 530/480, 1 h; inhibition, % at 20 µM; 220,000 tested, 0.46% active;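 active = inhibition over about 50% at 20 µM in the single-dose screen, limit read from the data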
Target sequence (Q01196 whole entry, looked up, the tested form may be a part): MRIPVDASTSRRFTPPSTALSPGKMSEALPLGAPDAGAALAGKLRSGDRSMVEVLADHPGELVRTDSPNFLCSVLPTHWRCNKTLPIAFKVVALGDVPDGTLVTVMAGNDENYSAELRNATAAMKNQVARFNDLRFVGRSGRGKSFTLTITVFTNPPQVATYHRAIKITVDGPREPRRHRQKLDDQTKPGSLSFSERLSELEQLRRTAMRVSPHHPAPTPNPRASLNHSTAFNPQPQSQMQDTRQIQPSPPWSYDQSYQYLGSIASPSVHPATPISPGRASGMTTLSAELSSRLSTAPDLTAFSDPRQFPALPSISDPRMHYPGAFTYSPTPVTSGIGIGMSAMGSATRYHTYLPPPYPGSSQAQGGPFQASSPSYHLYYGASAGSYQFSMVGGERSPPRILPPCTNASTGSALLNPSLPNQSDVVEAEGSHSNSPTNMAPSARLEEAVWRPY
Target sequence (Q13951 whole entry, looked up, the tested form may be a part): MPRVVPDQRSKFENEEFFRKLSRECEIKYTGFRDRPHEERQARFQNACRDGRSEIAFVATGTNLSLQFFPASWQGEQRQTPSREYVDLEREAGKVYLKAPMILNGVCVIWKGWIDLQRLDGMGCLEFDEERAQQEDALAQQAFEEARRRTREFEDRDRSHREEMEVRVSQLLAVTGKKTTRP
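test system = Cerulean-tagged RUNX1 Runt domain (FRET donor) fusion protein | reagent = Venus-CBFb binding partner, 100 nM | incubation = protein complex preformed 1 h, compound exposure 1 h, room temperature, dark | detection = FRET fluorescence | read-out basis = loss of energy transfer signal | controls = 5 µM unlabeled CBFb as full-inhibition high control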
TbHK1 inh – blocks Trypanosoma brucei hexokinase 1 activity; recombinant TbHK1, G6PDH-coupled NADH A340; inhibition, % at 10 µM; 220,000 tested, 0.11% active; AID 1430;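 active = inhibition of 50% or more in the single-dose primary screen; inactive = inhibition below 50%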
Runt-SMMHC FRET – blocks binding of human RUNX1 Runt domain to CBFb-SMMHC; Q01196+Q13951; Cerulean-Runt/Venus-CBFb-SMMHC FRET ratio 530/480, 1 h; inhibition, % at 20 µM; 220,000 tested, 0.74% active; AID 1434;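 active = mean inhibition across duplicate retests at 20 µM reaching about 50%, limit read from the data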;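 also: inhibitors lower the FRET ratio by blocking Runt binding to CBFb-SMMHC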
RanGTP-Impb inh – inhibitors of RanGTP-importin-beta interaction, primary screen, biochemical, FRET, CFP-Ran, YFP-importin-beta, homogeneous; 300,000 tested, 1.1% active; inhibition, % (concentration not given with the values); cell-free CFP-Ran/YFP-importin-beta FRET ratio;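 active = more than half of the replicate wells show a fall in the fluorescence ratio signal beyond about 16%, limit read from the data, passing the limit was not always enough; inconclusive = exactly half of the replicate wells pass the set limit; inactive = fewer than half of replicates pass the limit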
G6PDH ctr – Leuconostoc glucose-6-phosphate dehydrogenase inhibition, counter-screen. 210 tested, 7% active. shares compounds with TbHK1 inh. purified G6PDH, NADH absorbance, 1 h. inhibition, % at 10 µM;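 active = at least 50% inhibition in the glucose-6-phosphate dehydrogenase coupled counterscreen; inconclusive = no clear call, values can overlap the other calls; inactive = inhibition below 50%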
TbHK1 rescreen – T. brucei hexokinase 1 inhibition, rescreen; shares compounds with TbHK1 inh; recombinant TbHK1, G6PDH-coupled NADH A340 absorbance; inhibition, % at 10 µM; 210 tested, 10% active; AID 2560;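 active = inhibition of at least 50% in both of the two screening runs; inconclusive = at least 50% in one run, below 50% in the other; inactive = inhibition below 50% in both runs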
A number is an active result. Hits are enriched below; roughly 2.1% of the tested compounds scored in any of these assays.

How did O=C(O)c1ccc2c(c1)C1C(Cl)C(Sc3ccccc3[N+](=O)[O-])CC1C(c1cccc([N+](=O)[O-])c1)N2 (centres undefined) do in these assays?
p97 ATPase inh: 15.1; Hck Nef HTS: inactive; Runt-CBFb FRET: inactive; TbHK1 inh: inactive; Runt-SMMHC FRET: inactive

How did CCCCS(=O)(=O)N1CCN(C(=N)N[N+](=O)[O-])CC1 do in these assays?
p97 ATPase inh: inactive; Hck Nef HTS: inactive; Runt-CBFb FRET: inactive; TbHK1 inh: inactive; Runt-SMMHC FRET: inactive; RanGTP-Impb inh: inactive

How did Cc1ccc(N2C(=O)NC(=O)/C(=C/c3ccoc3)C2=O)cc1 do in these assays?
p97 ATPase inh: inactive; Hck Nef HTS: 54.6; Runt-CBFb FRET: inactive; TbHK1 inh: inactive; Runt-SMMHC FRET: inactive

How did Cc1ccc2c(c1)c(=O)c1c3n2CCN(CC2CO2)C3CC1 (centres undefined) do in these assays?
p97 ATPase inh: inactive; Hck Nef HTS: inactive; Runt-CBFb FRET: inactive; TbHK1 inh: inactive; Runt-SMMHC FRET: inactive; RanGTP-Impb inh: 29.4

How did CCNCC1(c2ccc(OC)c(OC)c2)CCCC1 do in these assays?
p97 ATPase inh: inactive; Hck Nef HTS: inactive; Runt-CBFb FRET: inactive; TbHK1 inh: inactive; Runt-SMMHC FRET: inactive; RanGTP-Impb inh: 59.9

What do the screens show for `Cc1ccc(N2C(=O)NC(=O)/C(=C/c3cnn(-c4ccc(C)cc4)c3)C2=O)cc1`?
p97 ATPase inh: inactive; Hck Nef HTS: inactive; Runt-CBFb FRET: inactive; TbHK1 inh: inactive; Runt-SMMHC FRET: inactive; RanGTP-Impb inh: inactive

How did O=C1NC(=O)N(c2ccccc2)C(=O)/C1=C\C=C\c1ccccc1 do in these assays?
p97 ATPase inh: inactive; Hck Nef HTS: inactive; Runt-CBFb FRET: inactive; TbHK1 inh: inactive; Runt-SMMHC FRET: 55.4; RanGTP-Impb inh: inactive

How did COc1ccc(N2C(=O)NC(=O)/C(=C/c3ccc4c(c3)Cc3ccccc3-4)C2=O)cc1 do in these assays?
p97 ATPase inh: inactive; Hck Nef HTS: 87.1; TbHK1 inh: inactive; Runt-SMMHC FRET: inactive; RanGTP-Impb inh: inactive

Results for COc1ccc(OC)c(-n2c(O)c(C=NCc3ccc4c(c3)OCO4)c(=O)[nH]c2=O)c1 ?
p97 ATPase inh: inactive; Hck Nef HTS: inactive; Runt-CBFb FRET: inactive; TbHK1 inh: 55.1; Runt-SMMHC FRET: inactive; RanGTP-Impb inh: inactive; G6PDH ctr: inactive; TbHK1 rescreen: inactive

What do the screens show for `COc1ccc(C(CNC(=O)c2ccc3c(c2)CCC3)N(C)C)cc1` (centres undefined)?
RanGTP-Impb inh: inactive

Results for COc1ccc(OC)c(CN2CCN(C(=O)Cc3ccccc3)CC2)c1 ?
RanGTP-Impb inh: inactive

Results for COc1cc(/C=C2\C(=O)NC(=O)N(c3ccccc3)C2=O)cc(OC)c1OC ?
p97 ATPase inh: inactive; Hck Nef HTS: inactive; Runt-CBFb FRET: inactive; TbHK1 inh: inactive; Runt-SMMHC FRET: inactive; RanGTP-Impb inh: inactive

How did CN(C)CP(=O)(O)CN(C)C=O do in these assays?
p97 ATPase inh: inactive; Hck Nef HTS: inactive; Runt-CBFb FRET: inactive; TbHK1 inh: 50.6; Runt-SMMHC FRET: inactive; RanGTP-Impb inh: inactive; G6PDH ctr: inactive; TbHK1 rescreen: inactive

How did CN(C)C(=O)Oc1ccc(OC(=O)N(C)C)cc1 do in these assays?
p97 ATPase inh: inactive; Hck Nef HTS: inactive; Runt-CBFb FRET: inactive; TbHK1 inh: inactive; Runt-SMMHC FRET: inactive; RanGTP-Impb inh: inconclusive

What do the screens show for `COc1ccccc1N1C(=O)CC(=O)NC1=O`?
RanGTP-Impb inh: inactive

How did O=c1[nH]c(=S)n(Cc2ccc(F)cc2)c(O)c1/C=N/N1CCCCCC1 do in these assays?
p97 ATPase inh: inactive; Hck Nef HTS: inactive; Runt-CBFb FRET: inactive; TbHK1 inh: inactive; Runt-SMMHC FRET: inactive; RanGTP-Impb inh: inconclusive

How did CC(=O)O[C@H]1CCC2C3CCC4=CC(=O)CCC4=C3C=C[C@@]21C (some centres undefined) do in these assays?
RanGTP-Impb inh: 32.5

What do the screens show for `O=C1NC(=O)N(c2cccc(Br)c2)C(=O)/C1=C/c1ccsc1`?
p97 ATPase inh: inactive; Hck Nef HTS: inactive; Runt-CBFb FRET: inactive; TbHK1 inh: inactive; Runt-SMMHC FRET: inactive; RanGTP-Impb inh: inactive

How did Cc1ccc(Oc2cc(NN3CCCCC3)c([N+](=O)[O-])cc2[N+](=O)[O-])c([N+](=O)[O-])c1 do in these assays?
RanGTP-Impb inh: inactive

How did O=C(COc1ccc2ccc(=O)oc2c1)N1C[C@H]2C[C@@H](C1)c1cccc(=O)n1C2 do in these assays?
RanGTP-Impb inh: inactive

Results for COc1ccc(CCn2c(O)c(C=NCc3ccc4c(c3)OCO4)c(=O)[nH]c2=O)cc1OC ?
p97 ATPase inh: inactive; Hck Nef HTS: inactive; Runt-CBFb FRET: inactive; TbHK1 inh: inactive; Runt-SMMHC FRET: inactive; RanGTP-Impb inh: inactive

What do the screens show for `CCCC(=O)N(C)C1=Nc2ccc(Cl)cc2C(c2ccccc2)=[N+]([O-])C1`?
p97 ATPase inh: inactive; Hck Nef HTS: inactive; Runt-CBFb FRET: inactive; TbHK1 inh: inactive; Runt-SMMHC FRET: inactive; RanGTP-Impb inh: inactive

Results for CCOC(=O)N(c1ccccc1)P1(=S)OCCO1 ?
p97 ATPase inh: inactive; Hck Nef HTS: inactive; Runt-CBFb FRET: inactive; TbHK1 inh: inactive; Runt-SMMHC FRET: inactive; RanGTP-Impb inh: inactive

Results for O=C1NC(=O)N(c2ccccc2)C(=O)/C1=C\c1ccc([N+](=O)[O-])o1 ?
p97 ATPase inh: inactive; Hck Nef HTS: 55.1; Runt-CBFb FRET: inactive; TbHK1 inh: inactive; Runt-SMMHC FRET: inactive; RanGTP-Impb inh: inactive

Results for O=c1ccc2cc(O[C@@H]3O[C@@H](CO)[C@H](O)[C@@H](O)[C@@H]3O)c(O)cc2o1 ?
RanGTP-Impb inh: 101.7

What do the screens show for `O=C1NC(=O)C2=Cc3ccc(O)cc3OC2(O)N1` (centres undefined)?
p97 ATPase inh: inactive; Hck Nef HTS: inactive; Runt-CBFb FRET: inactive; TbHK1 inh: inactive; Runt-SMMHC FRET: 90.0

What do the screens show for `CCOC(=O)N(c1ccccc1)P1(=S)OCC(C)O1` (centres undefined)?
p97 ATPase inh: inactive; Hck Nef HTS: inactive; Runt-CBFb FRET: inactive; TbHK1 inh: 52.8; Runt-SMMHC FRET: inactive; RanGTP-Impb inh: inactive; G6PDH ctr: inactive; TbHK1 rescreen: inactive

What do the screens show for `O=C(Cn1cc(C(=O)c2ccccc2F)c2ccccc21)NC1CC1`?
p97 ATPase inh: inactive; Hck Nef HTS: inactive; Runt-CBFb FRET: inactive; TbHK1 inh: inactive; Runt-SMMHC FRET: inactive; RanGTP-Impb inh: inactive

Results for CCN1C[C@]2(OC(=O)c3ccccc3NC(C)=O)CCC(OC)C34C5C[C@H]6C(OC)[C@]5(O)[C@](O)(C[C@@H]6OC)C(C[C@@H]32)[C@H]14 (some centres undefined) ?
RanGTP-Impb inh: inactive

Screening results deposited in PubChem BioAssay by several laboratories.
